Data set [1] has as its system UACC-62. The data set can be described thus: Antiproliferative activity against human UACC62 cells assessed as cell growth inhibition after 48 hrs by sulforhodamine B assay. The class given is functional. Conditions: UACC-62, 48 h. The procedure, abridged:
(§1)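 Human tumour lines and HaCaT normal keratinocytes in 96-well plates, exposed to compound in DMSO/RPMI (final DMSO 0.2%) for 48 h at 37 °C, 5% CO2. Cells were fixed with 50% trichloroacetic acid at time zero and after treatment. Protein was stained with sulforhodamine B and read at 540 nm. TGI (total growth inhibition) was derived by non-linear regression from triplicate runs.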
For orientation: Sulforhodamine B stains cellular protein and so reports cell mass.

In a further data set the test system is U-251. The data set can be described thus: Antiproliferative activity against human U251 cells assessed as cell growth inhibition after 48 hrs by sulforhodamine B assay. The data set is classed as functional. Conditions: U-251, 48 h. The procedure, abridged:
as §1

Data set [2] deals with MCF7. The data set can be described thus: Antiproliferative activity against human MCF7 cells assessed as cell growth inhibition after 48 hrs by sulforhodamine B assay. The data set is classed as functional. Conditions: MCF7, 48 h. In a few lines: as §1
Data set [3] has as its system NCI/ADR-RES. The data set can be described thus: Antiproliferative activity against human NCI/ADR-RES cells assessed as cell growth inhibition after 48 hrs by sulforhodamine B assay. The class given is functional. The procedure, abridged: as §1
The subject of data set [4] is 786-0. The data set can be described thus: Antiproliferative activity against human 786-0 cells assessed as cell growth inhibition after 48 hrs by sulforhodamine B assay. The class given is functional. Conditions: 786-0, 48 h. The procedure, abridged:
as §1

Another data set has as its system NCI-H460. The data set can be described thus: Antiproliferative activity against human NCI-H460 cells assessed as cell growth inhibition after 48 hrs by sulforhodamine B assay. The data set is classed as functional. The note with it: NCI-H460, 48 h. The procedure, abridged: as §1
Data set [5] concerns PC-3. The data set can be described thus: Antiproliferative activity against human PC3 cells assessed as cell growth inhibition after 48 hrs by sulforhodamine B assay. The data set is classed as functional. The note with it: PC-3, 48 h. The procedure, abridged:
as §1

The test system of data set [6] is OVCAR-3. The data set can be described thus: Antiproliferative activity against human OVCAR3 cells assessed as cell growth inhibition after 48 hrs by sulforhodamine B assay. The data set is classed as functional. The note with it: OVCAR-3, 48 h. In a few lines:
as §1

Data set [7] has as its system HT-29. The data set can be described thus: Antiproliferative activity against human HT-29 cells assessed as cell growth inhibition after 48 hrs by sulforhodamine B assay. The data set is classed as functional. The note with it: HT-29, 48 h. The procedure, abridged:
as §1

The test system of a further data set is HaCaT. The data set can be described thus: Cytotoxicity against human HaCaT cells assessed as cell growth inhibition after 48 hrs by sulforhodamine B assay. The data set is classed as cell-based. The procedure, abridged:
as §1

A short description of data set [8]: Selectivity index, ratio of TGI for human HaCaT cells to TGI for human U251 cells. The data set is classed as toxicity. Conditions: HaCaT cells and U251 cells, read-out: Selectivity Index.
In data set [9] the test system is MCF7. The data set can be described thus: Antiproliferative activity against human MCF7 cells at 25 uM after 48 hrs by sulforhodamine B assay. The class given is functional, cell-based. In a few lines:
(§2)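 Growth-inhibition profile of each tumour line at a single compound concentration of 25 μM. Cells were treated in DMSO/RPMI (final DMSO 0.2%) for 48 h at 37 °C, 5% CO2. Cells were fixed with 50% TCA before and after exposure. Cellular protein was quantified by sulforhodamine B staining at 540 nm.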

In data set [10] the test system is NCI/ADR-RES. The data set can be described thus: Antiproliferative activity against human NCI/ADR-RES cells at 25 uM after 48 hrs by sulforhodamine B assay. The class given is functional, cell-based. The procedure, abridged: as §2
The subject of data set [11] is 786-0. The data set can be described thus: Antiproliferative activity against human 786-0 cells at 25 uM after 48 hrs by sulforhodamine B assay. The data set is classed as functional, cell-based. In a few lines: as §2
For data set [12], the system named is HT-29. The data set can be described thus: Antiproliferative activity against human HT-29 cells at 25 uM after 48 hrs by sulforhodamine B assay. The class given is functional, cell-based. The procedure, abridged: as §2
Data set [13] relates to UACC-62. The data set can be described thus: Antiproliferative activity against human UACC62 cells at 25 uM after 48 hrs by sulforhodamine B assay. The class given is functional, cell-based. In a few lines:
as §2

For data set [14], the system named is PC-3. The data set can be described thus: Antiproliferative activity against human PC3 cells at 25 uM after 48 hrs by sulforhodamine B assay. The class given is functional, cell-based. In a few lines: as §2
Data set [15] has as its system OVCAR-3. The data set can be described thus: Antiproliferative activity against human OVCAR3 cells at 25 uM after 48 hrs by sulforhodamine B assay. The class given is functional, cell-based. The procedure, abridged:
as §2

The source made the active and inactive calls. The rule behind the calls is not given here.

In general, TGI refers to the concentration giving total growth inhibition. As to `C=C(C)[C@@H]1CC=C(Cn2cc(COc3ccc(C4NC(=O)NC5=C4C(=O)CC(C)(C)C5)cc3)nn2)CC1` (stereo partly specified), the TGI with UACC-62 [1] was 29.9 µM; in the data set with U-251, 6.61 µM; in the data set on MCF7 [2] it was greater than 100 µM; in the data set on NCI/ADR-RES [3], greater than 100 µM; in the data set on 786-0 [4] it was 53.2 µM; in the data set on NCI-H460, greater than 100 µM. Further, the TGI was 24 µM with PC-3 [5], 29.3 µM in the data set with OVCAR-3 [6], greater than 100 µM in the data set on HT-29 [7] and 436.18 µM in the data set with HaCaT. Further, the selectivity ratio in data set [8] is 66.

On to `CCOC(=O)C1=C(C)NC(=O)NC1c1cccc(O)c1` (stereo unspecified), for which the outcome with MCF7 [9], in the data set on NCI/ADR-RES [10], with 786-0 [11], with HT-29 [12], in the data set on UACC-62 [13] and with PC-3 [14] was Active. Besides, the outcome in the data set with OVCAR-3 [15] was Active.

`CCOC(=O)C1=C(C)NC(=S)NC1c1cccc(O)c1` (stereo unspecified): the outcome in the data set on MCF7 [9], in the data set on NCI/ADR-RES [10], in the data set with 786-0 [11], in the data set with HT-29 [12], with UACC-62 [13] and with PC-3 [14] was Active. Moreover, the outcome in the data set on OVCAR-3 [15] was Active.

For the compound `C=C(C)[C@@H]1CC=C(Cn2cc(COc3cccc(C4NC(=O)NC(C)=C4C(=O)OCC)c3)nn2)CC1` (stereo partly specified), the TGI was 22.9 µM in the data set with UACC-62 [1]; 12.2 µM in the data set on U-251; 42.5 µM with MCF7 [2]; greater than 100 µM with NCI/ADR-RES [3]; 39.7 µM in the data set on 786-0 [4]; greater than 100 µM with NCI-H460. Also, the TGI is greater than 100 µM in the data set on PC-3 [5], 18.4 µM with OVCAR-3 [6], 73.4 µM in the data set on HT-29 [7] and 507.82 µM in the data set with HaCaT. Moreover, the selectivity ratio in data set [8] turned out to be 41.7.

Values taken from ChEMBL document CHEMBL4257545, “Synthesis of novel perillyl-dihydropyrimidinone hybrids designed for antiproliferative activity” (Medchemcomm, 2018).
